Test results reported in ChEMBL document CHEMBL1123899, “Nucleic acid related compounds. 51. Synthesis and biological properties of sugar-modified analogues of the nucleoside antibiotics tubercidin, toyocamycin, sangivamycin, and formycin” (1987).
Values after ≈ are worked out from the molar mass of the structure shown.

Key:
[1] = test system: Human alphaherpesvirus 1; test: Minimum inhibitory concentration required to reduce Herpes simplex virus type 1 (HSV-1, strain KOS) induced cytopathogenicity by 50%; format: functional
[2] = test system: HeLa; test: Minimum cytotoxic concentration required to cause a microscopically detectable alteration of normal cell morphology in Hela cells; format: functional, Homo sapiens
Outline: (§1)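 Cytotoxicity read microscopically as the minimum concentration producing a detectable alteration of normal cell morphology, in PRK, HeLa or Vero cell cultures. Average of two to three separate experiments.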

[3] = test system: L1210; test: Inhibition of murine leukemia L1210 cell growth; format: functional; conditions: Mus musculus
Outline: (§2)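 Murine L1210 leukemia cells; MIC50 is the concentration reducing cell growth, or incorporation of [methyl-3H]dThd into TCA-insoluble material (DNA synthesis), by 50%. Average of at least three separate experiments.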

[4] = test system: L1210; test: Minimum inhibitory concentration required to reduce incorporation of [4,5-3H]leucine into TCA-insoluble material from murine leukemia L1210 cells; format: functional; conditions: Mus musculus
Outline: (§3)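 Murine L1210 leukemia cells were exposed to compound and incorporation of [4,5-3H]leucine (protein) or [5-3H]Urd (RNA) into TCA-insoluble material was measured. MIC50 is the concentration reducing incorporation by 50%. Values are averages of at least three separate experiments.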

[5] = test system: L1210; test: Minimum inhibitory concentration required to reduce incorporation of [5-3H]-Urd into TCA-insoluble material from murine leukemia L1210 cells; format: functional; conditions: Mus musculus; outline: as §3
[6] = test system: L1210; test: Minimum inhibitory concentration required to reduce incorporation of [methyl-3H]dThd into TCA-insoluble material from murine leukemia L1210 cells; format: functional; conditions: Mus musculus; outline: as §2
[7] = test system: Measles morbillivirus; test: Minimum inhibitory concentration required to reduce measles virus induced cytopathogenicity by 50%; format: functional
[8] = test system: Human respirovirus 3; test: Minimum inhibitory concentration required to reduce parainfluenza type 3 induced cytopathogenicity by 50%; format: functional
[9] = test system: Poliovirus 1; test: Minimum inhibitory concentration required to reduce Polio virus type 1 induced cytopathogenicity by 50%; format: functional; conditions: Enterovirus C
[10] = species: Oryctolagus cuniculus; test: Minimum cytotoxic concentration required to cause a microscopically detectable alteration of normal cell morphology in primary rabbit kidney cells; format: functional; outline: as §1
[11] = test system: Mammalian orthoreovirus 1; test: Minimum inhibitory concentration required to reduce reo virus type 1 induced cytopathogenicity by 50%; format: functional
[12] = test system: Sindbis virus; test: Minimum inhibitory concentration required to reduce sindbis virus induced cytopathogenicity by 50%; format: functional
[13] = test system: Vesicular stomatitis virus; test: Minimum inhibitory concentration required to reduce Vesicular stomatitis virus (VSV) induced cytopathogenicity by 50%; format: functional
[14] = test system: Vesicular stomatitis virus; test: Minimum inhibitory concentration required to reduce vesicular stomatitis virus (VSV) induced cytopathogenicity by 50%; format: functional
[15] = test system: Vero; test: Minimum cytotoxic concentration required to cause a microscopically detectable alteration of normal cell morphology in Vero cells; format: functional, Chlorocebus sabaeus; outline: as §1
[16] = test system: Human alphaherpesvirus 2; test: Minimum inhibitory concentration required to reduce Herpes simplex virus type 2 (HSV-2 strain G) induced cytopathogenicity by 50%; format: functional
[17] = test system: Coxsackievirus B4; test: Minimum inhibitory concentration required to reduce Coxsackie virus type B-4-induced cytopathogenicity by 50%; format: functional

| SMILES | MIC50 [1] | MTC [2] | MIC50 [3] | MIC50 [4] | MIC50 [5] | MIC50 [6] | MIC50 [7] | MIC50 [8] | MIC50 [9] | MTC [10] | MIC50 [11] | MIC50 [12] | MIC50 [13] | MIC50 [14] | MTC [15] | MIC50 [16] | MIC50 ([17]; Enterovirus B, read-out: MIC50) | MIC50 [17] |
| --- | --- | --- | --- | --- | --- | --- | --- | --- | --- | --- | --- | --- | --- | --- | --- | --- | --- | --- |
| Nc1ncnc2c1ccn2C1OC(CO)CC1O (configuration not stated) | > 10 µg/mL | 40 µg/mL | 0.38 µg/mL (≈ 1.52 µM) | 2.08 µg/mL (≈ 8.31 µM) | 3.2 µg/mL (≈ 12.8 µM) | 90 µg/mL (≈ 360 µM) | > 100 µg/mL | 20 µg/mL (≈ 79.9 µM) | 2 µg/mL (≈ 7.99 µM) | 10 µg/mL | 10 µg/mL (≈ 40 µM) | > 100 µg/mL | 20 µg/mL (≈ 79.9 µM) | > 10 µg/mL | 100 µg/mL | > 10 µg/mL |  |  |
| Nc1ncnc2c(C3OC(CO)CC3O)n[nH]c12 (configuration not stated) | > 400 µg/mL | >400 µg/mL | > 1000 µg/mL | > 1000 µg/mL | > 1000 µg/mL | > 1000 µg/mL | 100 µg/mL (≈ 398 µM) | > 400 µg/mL | > 400 µg/mL | >400 µg/mL | > 400 µg/mL | > 400 µg/mL | > 400 µg/mL | > 400 µg/mL | >400 µg/mL |  | > 400 µg/mL |  |
| NC(=O)c1cn([C@@H]2O[C@H](CO)[C@@H](O)[C@@H]2O)c2ncnc(N)c12 | 4 µg/mL (≈ 12.9 µM) | 10 µg/mL | 0.98 µg/mL (≈ 3.17 µM) | 2.2 µg/mL (≈ 7.11 µM) | 5.85 µg/mL (≈ 18.9 µM) | 50 µg/mL (≈ 162 µM) | 10 µg/mL (≈ 32.3 µM) | 1 µg/mL (≈ 3.23 µM) | > 10 µg/mL | 40 µg/mL | 6 µg/mL (≈ 19.4 µM) | > 40 µg/mL | 1.5 µg/mL (≈ 4.85 µM) | 3 µg/mL (≈ 9.7 µM) | 40 µg/mL | 1 µg/mL (≈ 3.23 µM) |  |  |
| Nc1ncnc2c1ccn2[C@@H]1O[C@H](CO)[C@H](O)[C@H]1O | 0.2 µg/mL (≈ 0.751 µM) | 4 µg/mL | 0.248 µg/mL (≈ 0.931 µM) |  |  | 6.7 µg/mL (≈ 25.2 µM) | > 40 µg/mL | > 40 µg/mL | > 4 µg/mL | 10 µg/mL | > 40 µg/mL | > 40 µg/mL | > 4 µg/mL | > 10 µg/mL | 40 µg/mL | 0.07 µg/mL (≈ 0.263 µM) |  |  |
| NC(=O)c1cn([C@H]2C[C@H](O)[C@@H](CO)O2)c2ncnc(N)c12 | 2 µg/mL (≈ 6.82 µM) | 10 µg/mL | 1.21 µg/mL (≈ 4.13 µM) |  |  | 16 µg/mL (≈ 54.6 µM) | > 10 µg/mL | > 10 µg/mL | > 10 µg/mL | 10 µg/mL | > 10 µg/mL | > 10 µg/mL | 1 µg/mL (≈ 3.41 µM) | 2 µg/mL (≈ 6.82 µM) | 10 µg/mL | 1 µg/mL (≈ 3.41 µM) |  |  |
| N#Cc1cn([C@H]2C[C@H](O)[C@@H](CO)O2)c2ncnc(N)c12 | > 1 µg/mL | 4 µg/mL | 0.109 µg/mL (≈ 0.396 µM) | 0.265 µg/mL (≈ 0.963 µM) | 0.34 µg/mL (≈ 1.24 µM) | 10 µg/mL (≈ 36.3 µM) | 0.5 µg/mL (≈ 1.82 µM) | > 1 µg/mL | > 4 µg/mL | 4 µg/mL | > 1 µg/mL | > 1 µg/mL | 0.08 µg/mL (≈ 0.291 µM) | 0.5 µg/mL (≈ 1.82 µM) | 1 µg/mL | 0.3 µg/mL (≈ 1.09 µM) |  |  |
| NC(=O)c1cn(C2OC(CO)CC2O)c2ncnc(N)c12 (configuration not stated) | > 10 µg/mL | 40 µg/mL | 0.46 µg/mL (≈ 1.57 µM) |  |  | 17 µg/mL (≈ 58 µM) | > 40 µg/mL | 10 µg/mL (≈ 34.1 µM) | > 40 µg/mL | 10 µg/mL | > 40 µg/mL | > 40 µg/mL | > 40 µg/mL | > 10 µg/mL | 40 µg/mL | > 10 µg/mL | > 40 µg/mL |  |
| Nc1ncnc2c1ccn2[C@H]1C[C@H](O)[C@@H](CO)O1 [2'-Deoxytubercidin] | 50 µg/mL (≈ 200 µM) | >400 µg/mL | 23 µg/mL (≈ 91.9 µM) | 44 µg/mL (≈ 176 µM) | 205 µg/mL (≈ 819 µM) | 127 µg/mL (≈ 507 µM) | > 200 µg/mL | 40 µg/mL (≈ 160 µM) | 150 µg/mL (≈ 599 µM) | >400 µg/mL | 200 µg/mL (≈ 799 µM) | > 400 µg/mL | 150 µg/mL (≈ 599 µM) | 125 µg/mL (≈ 499 µM) | >400 µg/mL | 40 µg/mL (≈ 160 µM) |  |  |
| Nc1ncnc2c([C@@H]3O[C@H](CO)[C@@H](O)[C@H]3O)[nH]nc12 [FORMYCIN] | 10 µg/mL (≈ 37.4 µM) | 1 µg/mL | 3.7 µg/mL (≈ 13.8 µM) | 5.5 µg/mL (≈ 20.6 µM) | 25.7 µg/mL (≈ 96.2 µM) | 7.5 µg/mL (≈ 28.1 µM) | > 10 µg/mL | 2 µg/mL (≈ 7.48 µM) | > 1 µg/mL | 20 µg/mL | > 10 µg/mL | > 10 µg/mL | > 1 µg/mL | 10 µg/mL (≈ 37.4 µM) | 10 µg/mL | 8 µg/mL (≈ 29.9 µM) |  |  |
| NC(=O)c1ncn([C@@H]2O[C@H](CO)[C@@H](O)[C@H]2O)n1 [RIBAVIRIN] | > 400 µg/mL | >400 µg/mL |  |  |  |  | 30 µg/mL (≈ 123 µM) | 50 µg/mL (≈ 205 µM) | 20 µg/mL (≈ 81.9 µM) | >400 µg/mL | 75 µg/mL (≈ 307 µM) | 65 µg/mL (≈ 266 µM) | 4 µg/mL (≈ 16.4 µM) | 300 µg/mL (≈ 1230 µM) | >400 µg/mL | > 400 µg/mL | 40 µg/mL (≈ 164 µM) | 70 µg/mL (≈ 287 µM) |
| NC(=O)c1cn([C@@H]2O[C@H](CO)[C@@H](O)[C@H]2O)c2ncnc(N)c12 [SANGIVAMYCIN] | 0.07 µg/mL (≈ 0.226 µM) | 0.4 µg/mL | 0.019 µg/mL (≈ 0.0614 µM) | 0.014 µg/mL (≈ 0.0453 µM) |  | > 100 µg/mL |  | 0.02 µg/mL (≈ 0.0647 µM) | 0.07 µg/mL (≈ 0.226 µM) | 1 µg/mL | > 0.4 µg/mL | > 0.4 µg/mL | 0.04 µg/mL (≈ 0.129 µM) | 0.02 µg/mL (≈ 0.0647 µM) | 0.4 µg/mL | 0.07 µg/mL (≈ 0.226 µM) |  |  |
| N#Cc1cn([C@@H]2O[C@H](CO)[C@@H](O)[C@H]2O)c2ncnc(N)c12 [TOYOCAMYCIN] | > 0.04 µg/mL | 0.4 µg/mL | 0.006 µg/mL (≈ 0.0206 µM) | 0.039 µg/mL (≈ 0.134 µM) | 0.071 µg/mL (≈ 0.244 µM) | 38 µg/mL (≈ 130 µM) |  | > 0.04 µg/mL | > 0.4 µg/mL | 0.04 µg/mL | > 0.04 µg/mL | > 0.04 µg/mL | 0.07 µg/mL (≈ 0.24 µM) | > 0.04 µg/mL | 0.04 µg/mL | > 0.04 µg/mL |  |  |
